This note sets out measurements from ChEMBL document CHEMBL4725468, “Identification of 3,5-Dimethylisoxazole Derivatives as BRD4 Inhibitors for the Treatment of Colorectal Cancer” (ACS Med Chem Lett, 2020).

pIC50: −log10 of the molar value. Calls of active or inactive are those of the source. The rule behind the calls is not given here. Some results are limits rather than exact numbers.

For orientation: pIC50 means the negative decadic logarithm of the IC50, by convention in mol/L.

One test has as its target Bromodomain-containing protein 4 (Homo sapiens, UniProt O60885). The experiment in a line: Inhibition of BRD4 bromodomain1 (unknown origin) using peptide histone H4 (SGRGACKGGACKGLGAC-KGGAACKRHGSGSK-biotin) as substrate incubated for 15 mins followed by substrate addition measured after 1 hr by alphascreen assay.
Conditions: not given
A general note: Alpha assays give light when donor and acceptor beads are brought close together.
The compound `Cc1noc(C)c1-c1ccc2c(c1)C(c1ccccc1)N(Cc1cn(CCOCCOCCn3cc(CN4C(=O)Nc5ccc(-c6c(C)noc6C)cc5C4c4ccccc4)nn3)nn1)C(=O)N2` (configuration not stated) had a negative logarithm of the IC50 (pIC50) of more than 8.68.

The compound `Cc1noc(C)c1-c1ccc2c(c1)C(c1ccccc1)N(Cc1cn(CCn3cc(CN4C(=O)Nc5ccc(-c6c(C)noc6C)cc5C4c4ccccc4)nn3)nn1)C(=O)N2` (configuration not stated) showed a pIC50 of more than 8.68.

In the case of `Cc1noc(C)c1-c1ccc2c(c1)C(c1ccccc1)N(CCOCCOCCOCCN1C(=O)N(C)c3ccc(-c4c(C)noc4C)cc3C1c1ccccc1)C(=O)N2C` (configuration not stated), the pIC50 was 7.72.

Consider `Cc1noc(C)c1-c1ccc2c(c1)C(c1ccccc1)N(CCCCCN1C(=O)N(C)c3ccc(-c4c(C)noc4C)cc3C1c1ccccc1)C(=O)N2C` (configuration not stated), for which the negative logarithm of the IC50 (pIC50) is 7.25.

The compound `Cc1noc(C)c1-c1ccc2c(c1)C(c1ccccc1)N(CCOCCOCCN1C(=O)N(C)c3ccc(-c4c(C)noc4C)cc3C1c1ccccc1)C(=O)N2C` (configuration not stated) had a negative-log IC50 (pIC50) of 7.51.

As to `Cc1noc(C)c1-c1ccc2c(c1)C(c1ccccc1)NC(=O)N2C` (configuration not stated), the negative logarithm of the IC50 (pIC50) is 7.49.

The subject of the next test is BXPC-3. The experiment in a line: Antiproliferation activity against human BxPC3 cells assessed as reduction in cell viability at 2.5 uM incubated for 48 hrs by MTT assay relative to control. Type of test: functional.
Conditions: not given
The essentials:
(§1)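 Single-concentration screen at 2.5 μM against BxPc3 and Mia-capa2 pancreatic cancer cells. Read-out is percent growth inhibition.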
Background: Tetrazolium assays rely on reduction of a dye to a coloured formazan, in cell work by metabolically active cells.
`Cc1noc(C)c1-c1ccc2c(c1)C(c1ccccc1)N(CCCCCCCCCCN1C(=O)N(C)c3ccc(-c4c(C)noc4C)cc3C1c1ccccc1)C(=O)N2C` (configuration not stated): the Activity is given as 45.2%.

With `Cc1noc(C)c1-c1ccc2c(c1)C(c1ccccc1)N(Cc1cn(CCOCCOCCn3cc(CN4C(=O)Nc5ccc(-c6c(C)noc6C)cc5C4c4ccccc4)nn3)nn1)C(=O)N2` (configuration not stated), the Activity is reported as 21.8%.

Regarding `Cc1sc2c(c1C)C(c1ccc(Cl)cc1)=N[C@@H](CC(=O)OC(C)(C)C)c1nnc(C)n1-2`, the Activity came to 9.1%.

Turning to `Cc1noc(C)c1-c1ccc2c(c1)C(c1ccccc1)N(Cc1cn(CCn3cc(CN4C(=O)Nc5ccc(-c6c(C)noc6C)cc5C4c4ccccc4)nn3)nn1)C(=O)N2` (configuration not stated), the Activity was determined as 53%.

For the compound `Cc1noc(C)c1-c1ccc2c(c1)C(c1ccccc1)N(CCOCCOCCOCCN1C(=O)N(C)c3ccc(-c4c(C)noc4C)cc3C1c1ccccc1)C(=O)N2C` (configuration not stated), the Activity was 42.1%.

`Cc1noc(C)c1-c1ccc2c(c1)C(c1ccccc1)N(CCCCCN1C(=O)N(C)c3ccc(-c4c(C)noc4C)cc3C1c1ccccc1)C(=O)N2C` (configuration not stated): the Activity was found to be 27.9%.

Take `Cc1noc(C)c1-c1ccc2c(c1)C(c1ccccc1)N(CCOCCOCCN1C(=O)N(C)c3ccc(-c4c(C)noc4C)cc3C1c1ccccc1)C(=O)N2C` (configuration not stated): the Activity came out at 7.1%.

Regarding `Cc1noc(C)c1-c1ccc2c(c1)C(c1ccccc1)NC(=O)N2C` (configuration not stated), the Activity came out at 11.2%.

The subject of the next test is MIA PaCa-2. The experiment in a line: Antiproliferation activity against human MIAPaCa2 cells assessed as reduction in cell viability at 2.5 uM incubated for 48 hrs by MTT assay relative to control. Type of test: functional.
Conditions: not given
The essentials:
as §1
On to `Cc1noc(C)c1-c1ccc2c(c1)C(c1ccccc1)N(CCCCCCCCCCN1C(=O)N(C)c3ccc(-c4c(C)noc4C)cc3C1c1ccccc1)C(=O)N2C` (configuration not stated), for which the Activity is reported as 65.2%.

Regarding `Cc1noc(C)c1-c1ccc2c(c1)C(c1ccccc1)N(Cc1cn(CCOCCOCCn3cc(CN4C(=O)Nc5ccc(-c6c(C)noc6C)cc5C4c4ccccc4)nn3)nn1)C(=O)N2` (configuration not stated), the Activity amounted to 63.2%.

Regarding `Cc1sc2c(c1C)C(c1ccc(Cl)cc1)=N[C@@H](CC(=O)OC(C)(C)C)c1nnc(C)n1-2`, the Activity is reported as 56.2%.

On to `Cc1noc(C)c1-c1ccc2c(c1)C(c1ccccc1)N(Cc1cn(CCn3cc(CN4C(=O)Nc5ccc(-c6c(C)noc6C)cc5C4c4ccccc4)nn3)nn1)C(=O)N2` (configuration not stated), for which the Activity turned out to be 62.2%.

Take `Cc1noc(C)c1-c1ccc2c(c1)C(c1ccccc1)N(CCOCCOCCOCCN1C(=O)N(C)c3ccc(-c4c(C)noc4C)cc3C1c1ccccc1)C(=O)N2C` (configuration not stated): the Activity was 73.4%.

Take `Cc1noc(C)c1-c1ccc2c(c1)C(c1ccccc1)N(CCCCCN1C(=O)N(C)c3ccc(-c4c(C)noc4C)cc3C1c1ccccc1)C(=O)N2C` (configuration not stated): the Activity is recorded as 71.3%.

`Cc1noc(C)c1-c1ccc2c(c1)C(c1ccccc1)N(CCOCCOCCN1C(=O)N(C)c3ccc(-c4c(C)noc4C)cc3C1c1ccccc1)C(=O)N2C` (configuration not stated): the Activity stood at 67.3%.

Regarding `Cc1noc(C)c1-c1ccc2c(c1)C(c1ccccc1)NC(=O)N2C` (configuration not stated), the Activity is given as 59.1%.

The subject of another test is HCT-116. The experiment in a line: Antiproliferation activity against human HCT116 cells assessed as reduction in cell viability at 2 uM incubated for 48 hrs by MTT assay relative to control. Type of test: functional.
Conditions: not given
The gist of the method: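 HCT116 colon cancer cells screened at a single 2.0 μM concentration. Read-out is percent growth inhibition.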
For the compound `Cc1noc(C)c1-c1ccc2c(c1)C(c1ccccc1)N(CCCCCCCCCCN1C(=O)N(C)c3ccc(-c4c(C)noc4C)cc3C1c1ccccc1)C(=O)N2C` (configuration not stated), the Activity is on record as 48.8%.

For the compound `Cc1noc(C)c1-c1ccc2c(c1)C(c1ccccc1)N(Cc1cn(CCOCCOCCn3cc(CN4C(=O)Nc5ccc(-c6c(C)noc6C)cc5C4c4ccccc4)nn3)nn1)C(=O)N2` (configuration not stated), the Activity worked out at 60.5%.

With `Cc1sc2c(c1C)C(c1ccc(Cl)cc1)=N[C@@H](CC(=O)OC(C)(C)C)c1nnc(C)n1-2`, the Activity was determined as 23.2%.

With `Cc1noc(C)c1-c1ccc2c(c1)C(c1ccccc1)N(Cc1cn(CCn3cc(CN4C(=O)Nc5ccc(-c6c(C)noc6C)cc5C4c4ccccc4)nn3)nn1)C(=O)N2` (configuration not stated), the Activity is listed as 60.3%.

As for `Cc1noc(C)c1-c1ccc2c(c1)C(c1ccccc1)N(CCOCCOCCOCCN1C(=O)N(C)c3ccc(-c4c(C)noc4C)cc3C1c1ccccc1)C(=O)N2C` (configuration not stated), the Activity is given as 35.3%.

For the compound `Cc1noc(C)c1-c1ccc2c(c1)C(c1ccccc1)N(CCCCCN1C(=O)N(C)c3ccc(-c4c(C)noc4C)cc3C1c1ccccc1)C(=O)N2C` (configuration not stated), the Activity came out at 52%.

Regarding `Cc1noc(C)c1-c1ccc2c(c1)C(c1ccccc1)N(CCOCCOCCN1C(=O)N(C)c3ccc(-c4c(C)noc4C)cc3C1c1ccccc1)C(=O)N2C` (configuration not stated), the Activity was found to be 43.4%.

Regarding `Cc1noc(C)c1-c1ccc2c(c1)C(c1ccccc1)NC(=O)N2C` (configuration not stated), the Activity amounted to 14%.

For a further test, the system named is HCT-116. The experiment in a line: Antiproliferation activity against human HCT116 cells assessed as reduction in cell viability incubated for 48 hrs by MTT assay. Type of test: functional, cell-based. The note with it: HCT-116, 48 h. The essentials: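 HCT116 cells treated across a concentration gradient. IC50 was taken from dose–response curves, reported as mean ± SD of at least three independent experiments.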
On to `Cc1sc2c(c1C)C(c1ccc(Cl)cc1)=N[C@@H](CC(=O)OC(C)(C)C)c1nnc(C)n1-2`, for which the pIC50 is 5.38.

Take `Cc1noc(C)c1-c1ccc2c(c1)C(c1ccccc1)NC(=O)N2C` (configuration not stated): the pIC50 is 5.48.

The next test concerns HCT-116. The experiment in a line: Induction of cell cycle arrest in human HCT116 cells assessed as accumulation at G0/G1 phase at 0.16 uM incubated for 48 hrs by flow cytometry. Type of test: functional, cell-based.
Conditions: not given
The gist of the method:
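HCT116 cells exposed to 0.16 μM for 48 h. Cell cycle phase distribution was measured, including the G0/G1 fraction.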
Background: A flow cytometer gives signals particle by particle.
`Cc1noc(C)c1-c1ccc2c(c1)C(c1ccccc1)NC(=O)N2C` (configuration not stated): the outcome was Active.

The test system of a further test is HCT-116. The experiment in a line: Antiproliferation activity against human HCT116 cells assessed as reduction in cell viability for 12 days by crystal violet staining based plate clone-forming analysis. Type of test: functional. The note with it: dose microM 0.008-0.165, time 12.0 day. The essentials:
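Plate colony-formation assay in HCT116 cells with 12 days of compound exposure at several concentrations.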
As for `Cc1noc(C)c1-c1ccc2c(c1)C(c1ccccc1)NC(=O)N2C` (configuration not stated), the inhibition entry is “Active”.

The test system of the next test is HCT-116. The experiment in a line: Induction of apoptosis in human HCT116 cells assessed as downregulation of c-myc protein expression at 1 uM incubated for 48 hrs by western blot analysis. Type of test: functional, cell-based.
Conditions: not given
The essentials: (§2)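 HCT116 cells treated at 1 μM for 48 h. Bcl-2, HEXIM1, BRD4 and c-Myc protein levels were measured by western blot.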
For `Cc1noc(C)c1-c1ccc2c(c1)C(c1ccccc1)NC(=O)N2C` (configuration not stated), the result was Active.

The test system of the next test is HCT-116. The experiment in a line: Induction of apoptosis in human HCT116 cells assessed as decrease in Bcl2 protein expression level at 1 uM incubated for 48 hrs by western blot analysis. Type of test: functional, cell-based.
Conditions: not given
The gist of the method: as §2
In the case of `Cc1noc(C)c1-c1ccc2c(c1)C(c1ccccc1)NC(=O)N2C` (configuration not stated), the outcome was Active.

A further test has as its system CT26. The experiment in a line: Antitumor activity against mouse CT26 cells xenografted in C57BL/6 mouse assessed as tumor suppression at 20 mg/kg, ip administered for 14 days and measured every two days relative to control. The note with it: C57BL/6, CT26, ip, 336 h, read-out: GI.
For `Cc1noc(C)c1-c1ccc2c(c1)C(c1ccccc1)NC(=O)N2C` (configuration not stated), the inhibition in vivo at 20 mg/kg is 11.5%.
